{"data": "Published values collected from several papers", "target": "Cholinesterase (BCHE, Homo sapiens, UniProt P06276)", "effect on": "enzyme activity", "action": "inhibitor", "note": "Compare with care: the assays were run in different laboratories."}
{"Structure (SMILES)": "O=[N+]([O-])c1c[nH]c(-c2n[nH]c(=S)n2/N=C/c2ccc(Br)c(Br)c2)c1", "technique": "Ellman", "IC50 [nM]": 28400}
{"Structure (SMILES)": "Cn1cc(-c2cc(C(=O)NN=Cc3ccccc3F)no2)c2ccccc21", "IC50 [nM]": "> 100000"}
{"Structure (SMILES)": "CCN(CC)c1ccc(C=NNC(=O)c2ccc(F)cc2)c(OS(=O)(=O)c2ccc(OC)cc2)c1", "technique": "Ellman", "IC50 [nM]": 97.2}
{"Structure (SMILES)": "O=[N+]([O-])c1c[nH]c(-c2n[nH]c(=S)n2/N=C/c2ccc(F)cc2)c1", "technique": "Ellman", "IC50 [nM]": 9100}
{"Structure (SMILES)": "C#CCN(C)CCCCOc1cccc(CN(C)c2c3c(nc4ccccc24)CCCC3)c1", "technique": "Ellman", "IC50 [nM]": 370}
{"Structure (SMILES)": "Cn1cc(-c2cc(C(=O)NN=Cc3ccncc3)no2)c2ccccc21", "IC50 [nM]": "> 100000"}
{"Structure (SMILES)": "C#CCN(C)CCCCCCCOc1cccc(CN(C)c2c3c(nc4ccccc24)CCCC3)c1", "technique": "Ellman", "IC50 [nM]": 310}
{"Structure (SMILES)": "CN(C)c1ccc(/C=N/n2c(-c3cc([N+](=O)[O-])c[nH]3)n[nH]c2=S)c(O)c1", "technique": "Ellman", "IC50 [nM]": 22200}
{"Structure (SMILES)": "Cc1ccc(CN2CCN(Cc3nnc(-c4ccccc4)o3)CC2)cc1", "technique": "Ellman", "IC50 [nM]": "> 10000"}
{"Structure (SMILES)": "COc1ccc(/C=N/n2c(-c3cc([N+](=O)[O-])c[nH]3)n[nH]c2=S)cc1", "technique": "Ellman", "IC50 [nM]": 26200}
{"Structure (SMILES)": "CSc1ccc(C=NNC(=O)c2cc(-c3cn(C)c4ccccc34)on2)cc1", "IC50 [nM]": "> 100000"}
{"Structure (SMILES)": "C#CCN(C)CCCCOCc1ccc(CN(C)c2c3c(nc4ccccc24)CCCC3)cc1", "technique": "Ellman", "IC50 [nM]": 1470}
{"Structure (SMILES)": "COc1ccccc1C=NNC(=O)c1cc(-c2cn(C)c3ccccc23)on1", "IC50 [nM]": "> 100000"}
{"Structure (SMILES)": "COc1ccc(S(=O)(=O)Oc2ccc3ccccc3c2C=NNC(=O)c2ccc(F)cc2)cc1", "technique": "Ellman", "IC50 [nM]": 134}
{"Structure (SMILES)": "C#CCN(C)CCCCCCOCc1ccc(CN(C)c2c3c(nc4ccc(C)cc24)CCCC3)cc1", "technique": "Ellman", "IC50 [nM]": 1270}
{"Structure (SMILES)": "COc1ccc(S(=O)(=O)Oc2cccc(C=NNC(=O)c3ccc(F)cc3)c2)cc1", "technique": "Ellman", "IC50 [nM]": 111}
{"Structure (SMILES)": "C#CCN(C)CCCCCOCc1ccc(CN(C)c2c3c(nc4ccccc24)CCCC3)cc1", "technique": "Ellman", "IC50 [nM]": 610}
{"Structure (SMILES)": "O=[N+]([O-])c1c[nH]c(-c2n[nH]c(=S)n2/N=C/c2ccc(Oc3ccccc3)cc2)c1", "technique": "Ellman", "IC50 [nM]": 21100}
{"Structure (SMILES)": "C#CCN(C)CCCCCCCCOc1cccc(CN(C)c2c3c(nc4ccccc24)CCCC3)c1", "technique": "Ellman", "IC50 [nM]": 910}
{"Structure (SMILES)": "O=[N+]([O-])c1c[nH]c(-c2n[nH]c(=S)n2/N=C/c2cc(O)cc(F)c2)c1", "technique": "Ellman", "IC50 [nM]": 9600}
{"Structure (SMILES)": "COc1cccc(C=NNC(=O)c2cc(-c3cn(C)c4ccccc34)on2)c1O", "IC50 [nM]": "> 100000"}
{"Structure (SMILES)": "C#CCN(C)CCCCOCc1ccc(CN(C)c2c3c(nc4ccc(C)cc24)CCCC3)cc1", "technique": "Ellman", "IC50 [nM]": 1780}
